NR3A LBD binder – binders of NR3A ligand-binding domain, primary screen, biophysical, differential scanning fluorimetry, uHTS; Glutamate receptor ionotropic, NMDA 3A (GRIN3A) ligand-binding domain; NR3A LBD differential scanning fluorimetry, Tm shift; 0% = protein alone, 100% = glycine-bound protein; 2.5% of 340,000 active; Tm shift relative to glycine control, % at 25 µM; AID 1259313, 2017;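 active means melting temperature shift of at least 10% of the positive control shift, at one fixed dose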
Rtt109 HAT inh – inhibitors of C. albicans Rtt109/Vps75 HAT, primary screen, biochemical, ThioGlo CoA-SH fluorescence, plate reader; Histone acetyltransferase RTT109 (Candida albicans (strain SC5314 / ATCC MYA-2876)), …; purified Rtt109/Vps75, 4 h; inhibition, % at 34.9 µM; 0.16% of 330,000 active;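 active means inhibition of at least 50% in every replicate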
Target sequence (Q5AAJ8 whole entry, looked up): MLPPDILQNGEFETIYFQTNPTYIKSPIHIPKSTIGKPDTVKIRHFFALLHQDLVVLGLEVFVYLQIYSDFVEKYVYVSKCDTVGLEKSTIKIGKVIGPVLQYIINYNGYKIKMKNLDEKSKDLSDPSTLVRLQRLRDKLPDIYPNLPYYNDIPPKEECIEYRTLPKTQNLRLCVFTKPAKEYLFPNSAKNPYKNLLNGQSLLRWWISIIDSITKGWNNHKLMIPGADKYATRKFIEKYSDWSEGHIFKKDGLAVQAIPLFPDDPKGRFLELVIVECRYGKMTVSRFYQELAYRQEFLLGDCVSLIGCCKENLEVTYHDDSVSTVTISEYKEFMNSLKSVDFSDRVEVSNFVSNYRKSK
GASC-1 inh – inhibitors of GASC-1 histone demethylase, primary screen, biochemical, fluorescence, DELFIA europium. GST-JMJD2C(1-420) H3K9me3 demethylation. inhibition, % at 2.35 µM. 0.069% of 330,000 active;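 active means more than half of a compound's replicate wells show inhibition beyond 50%, single wells judged on their own value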;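 further: signal counts dimethyl H3K9 product captured on neutravidin plate; 0% = median of DMSO wells and 100% = 0.3 times that DMSO median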
T cell modulator – modulators of CD8 T cell-vesicle binding, primary screen, mouse 2C CD8+ T cells, flow cytometry; AID 2052, 2009; 2C CD8+ T cell-vesicle binding; active compounds read low; 0.068% of 330,000 active; response (vesicle binding), % at 7 µM;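 active means response, share of CD8 T cells binding vesicles, and their 90th percentile fluorescence all below set limits, cut at about 80% in these data, passing the limit was not always enough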;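 further: values below 100% mean blocked vesicle binding to the CD8+ T cells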
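Assay system: 2C TCR transgenic mouse naive CD8+ T cells, MACS-purified | Read-out: CD8+ gate FL2 mean fluorescence as % of same-row positive control | Signal: High-throughput flow cytometry with anti-B7-1 and anti-CD8 staining | Timing: Binding step 1.5 h, 37 °C, antibody labelling 20 min, ice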
The depositor's hits bear a star; i = inactive; nt = no result shown. This is a sample that favours compounds with a hit; in the whole collection about 2.8% have one here.

SMILES	NR3A LBD binder	Rtt109 HAT inh	GASC-1 inh	T cell modulator
COc1ccccc1CNC(=O)c1ccc(NC(=O)CC2SC(N3CCCC3)=NC2=O)cc1 (stereo unspecified)	0	-5	10	614
NC1=NC(=O)/C(=C/c2cccc(F)c2)S1	-1	0	-9	429
Oc1ccc2ccccc2c1/C=N/Nc1nnc(-c2ncc[nH]2)c2ccccc12	21*	-4	4	484
O=C(Nc1ccc2nc(-c3cccs3)[nH]c2c1)c1cccs1	26*	7	-8	140
COc1cccc(/C=N/NC(=O)c2nnn(-c3nonc3N)c2C(C)C)c1	26*	21	-9	268
COc1cc(/C=C2\SC(=S)N(CCCCC(=O)O)C2=O)ccc1OS(=O)(=O)c1ccc(C)cc1	31*	14	1	243
CCCN1CCC(NC(=O)CC2C(=O)NCCN2Cc2ccccc2C)CC1 (stereo unspecified)	4	-1	-4	297
COC(=O)[C@]1(C)CCC[C@@]2(C)C3CC[C@@]4(C)C[C@]3(CCC21)CC4=NO (stereo partly specified)	1	11	4	271
O=C1ON=C(c2ccccc2)/C1=C/c1ccc(O)c(O)c1	16*	19	-7	286
COc1ccc(-c2nc(-c3ccc(NC(=O)c4ccc(Br)o4)cc3)no2)cc1OC	26*	7	-2	248
COc1cc(/C=N/NC(=O)Cc2csc(N3CCOCC3)n2)cc(OC)c1O	15*	7	-2	269
Cc1ccc(NC(=O)c2ccc(NS(=O)(=O)/C=C/c3ccccc3)cc2)nc1	18*	10	-4	161
COc1cccc(OC)c1C(=O)NC(=S)Nc1ccc2c(c1)OCCO2	-1	4	44	249
COc1ccc(NC(=O)c2ccc(NC(=O)c3ccncc3)cc2)cc1	-1	-2	2	338
N#CCN1C(=O)NC2(CCCc3sccc32)C1=O (stereo unspecified)	3	12	-3	90
O=C(Cc1ccc(Cl)cc1)Nc1ccc(-c2cc3ccccc3oc2=O)c(Cl)c1	19*	-5	24	115
Cc1ccc(-c2nn(-c3ccccc3)cc2/C=C/C(=O)Nc2nccs2)cc1	24*	-5	2	420
COc1ccc(C=C2SC(=S)NC2=O)cc1	-1	-1	nt	nt
O=C(COC(=O)C1CCC(=O)N1)Nc1ccccc1OC(F)F (stereo unspecified)	1	-2	-1	249
Cc1ccc(S(=O)(=O)N/N=C/c2cc([N+](=O)[O-])ccc2O)cc1[N+](=O)[O-]	21*	-1	6	220
O=C1CN(C(=O)c2ccc(F)cc2)c2ccccc2N1	0	-25	5	26*
CN(C(=O)c1ccc(NC(=O)Cc2ccc(NC(=O)C3CCN(S(=O)(=O)c4cccc([N+](=O)[O-])c4)CC3)cc2)cc1)C1CCCC1	10*	-6	nt	nt
c1ccc2scnc2c1	0	-5	nt	nt
CCOc1ccccc1N1CCN(C(=O)C2CSC3(C)CCC(=O)N23)CC1 (stereo unspecified)	1	10	-1	263
O=C(Nc1ccc(NC(=O)c2cccs2)cc1)c1ccc2c(c1)OCO2	14*	0	4	236
SMILES	NR3A LBD binder	Rtt109 HAT inh	GASC-1 inh	T cell modulator
COc1ccc(CCC(=O)OCC(=O)c2ccc(C)cc2)cc1	56*	-4	0	497
Cc1ccc(C(C)C)c2c1C(c1ccc3c(c1)OCO3)CC(=O)O2 (stereo unspecified)	-7	0	nt	nt
COc1ccc(NC(=O)c2n[nH]c(=O)c3ccccc23)cc1S(=O)(=O)N1CCCCC1	26*	0	1	288
COc1ccc2nc(NC(=O)c3sc4nc(C)cc(C)c4c3N)sc2c1	28*	-5	-7	344
CC(=O)Nc1ccc(S(=O)(=O)Oc2cccc(/C=C3\SC(N)=NC3=O)c2)cc1	36*	-2	36	148
Cc1ccc(C(=O)N2CCN(S(=O)(=O)N3CCCCCC3)CC2)cc1	-6	-9	-4	251
COc1ccc(NC(=O)CCC(=O)OCc2ccc([N+](=O)[O-])cc2)cc1	20*	nt	-11	258
CN(C)c1ccc(NC(=O)Nc2cccc(Cl)c2)cc1	22*	0	-6	245
CCOc1ccc(-c2c(C(=O)N/N=C/c3ccc(OC)cc3)nnn2-c2nonc2N)cc1	-7	3	-135	7.5*
COCC(=O)N1CCC(Oc2ccc(C(=O)NC(C)c3nccs3)cc2)CC1 (stereo unspecified)	0	-16	-2	325
Cc1ccc(OC(C)C(=O)Nc2ccc3c(c2)n(C)c(=O)n3C)c(C)c1 (stereo unspecified)	1	-2	0	974
O=C(/C=C/c1ccc2c(c1)OCO2)NCCSCc1ccc(Cl)cc1Cl	-6	1	-22	nt
O=C(Nc1ccc(Br)cc1)Nc1ccccc1F	5	1	15	393
O=C(Nc1ccc2c(c1)CCC2)c1cccc(OC(F)F)c1	7	nt	6	830
O=C(CN(Cc1ccccc1)S(=O)(=O)c1ccc(Cl)cc1)NCC1CCCO1 (stereo unspecified)	0	7	11	291
O=C(N/N=C/c1c[nH]c2ccc(Br)cc12)C1CC1	10*	35	-1	99
O=C(Nc1ccc(S(=O)(=O)N2CCOCC2)cc1)c1ccccc1	7	2	-6	588
O=C(CNC(=S)N(Cc1ccccc1F)C1CCCCC1)NC1CC1	11*	-6	-8	i
NC(=O)c1ccsc1NC(=O)COC(=O)c1cc(Cl)ccc1O	19*	4	-4	253
O=C(NCc1ccco1)/C(=C/c1ccc(F)cc1)NC(=O)c1ccccc1	1	2	-3	322
O=C(Nc1nc(-c2nc3ccccc3s2)cs1)c1ccc(S(=O)(=O)N2CCOCC2)cc1	-3	62*	6	195
CC1(O)C(=O)C=C2C=C(c3ccc(C#N)cc3)OC=C2C1=O (stereo unspecified)	nt	nt	6	702
COc1ccc(-n2cc(CNCCc3cscn3)c(-c3ccccc3Cl)n2)cc1	-5	nt	51*	218
CN(Nc1cccc(Cl)c1)c1cccc(Cl)c1	-9	17	nt	nt

Compound activity deposited in PubChem by several laboratories.
